In ChEMBL document CHEMBL3392995, “Erinacerins C-L, isoindolin-1-ones with α-glucosidase inhibitory activity from cultures of the medicinal mushroom Hericium erinaceus” (J Nat Prod, 2015) one finds IC50 data, which are given here for 17 compounds.

One experiment concerns A549. The experiment in a line: Cytotoxicity against human A549 cells after 72 hrs by MTT assay. The format is functional, cell-based. Particulars: A549, 72 h. In short, it runs like this:
(§1)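 MTT read-out of cell viability in A549 (human lung adenocarcinoma) and HeLa (cervical cancer) cells. Values are means of three independent experiments, each run in triplicate.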
(In general: Formazan colour is commonly taken as a measure of viable cells.)

Experiment [1] is described as follows: Inhibition of baker's yeast alpha-glucosidase using p-nitrophenyl-alpha-D-glucopyranoside as substrate incubated with enzyme for 10 mins prior to substrate challenge for 15 mins by microplate reader analysis. On the set-up: species or system Saccharomyces cerevisiae. In short, it runs like this:
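Run in 96-well format, read as absorbance at 405 nm. Control used phosphate buffer in place of sample; blank used phosphate buffer in place of α-glucosidase. Inhibition (%) = [(ODcontrol − ODcontrol blank) − (ODtest − ODtest blank)]/(ODcontrol − ODcontrol blank) × 100. Acarbose served as positive control. Means of three independent experiments, each in triplicate.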

The test system of another experiment is HeLa. Briefly: Cytotoxicity against human HeLa cells after 72 hrs by MTT assay. The format is functional, cell-based. In short, it runs like this:
as §1

In general, IC50 refers to the point on the concentration scale where inhibition reaches its midpoint. `C/C(=C\Cc1c(O)cc2c(c1O)CNC2=O)CC/C=C(\C)C(=O)O`: the IC50 in the experiment on A549 was above 100 µM; in experiment [1] it was above 200 µM; with HeLa, above 100 µM.

On to `C/C(=C\Cc1c(O)cc2c(c1O)CN(CCO)C2=O)CC/C=C(\C)C(=O)O`, for which the IC50 was above 100 µM in the experiment on A549, 24.2 µM in experiment [1] and above 100 µM in the experiment on HeLa.

`C/C(=C\Cc1c(O)cc2c(c1O)CN([C@H](C(=O)O)C(C)C)C2=O)CC/C=C(\C)C(=O)O`: the IC50 in the experiment on A549 is above 100 µM; in experiment [1], 12.8 µM; with HeLa, above 100 µM.

For `CC[C@H](C)[C@@H](C(=O)O)N1Cc2c(cc(O)c(C/C=C(\C)CC/C=C(\C)C(=O)O)c2O)C1=O`, the values for the IC50 (in the experiment on A549; in experiment [1]; with HeLa) were above 100 µM, 39.6 µM and above 100 µM, respectively.

For `COC(=O)CC/C(C)=C/Cc1c(O)cc2c(c1O)CNC2=O`, the IC50 is above 100 µM in the experiment with A549, 145 µM in experiment [1] and above 100 µM with HeLa.

As for `COC(=O)C/C=C(\C)CCc1c(O)cc2c(c1O)CNC2=O`, the IC50 with A549 is above 100 µM; in experiment [1], 10.3 µM; in the experiment on HeLa it was above 100 µM.

As to `COC(=O)CC/C(C)=C/Cc1c(O)cc2c(c1O)CN(CCO)C2=O`, the IC50 in the experiment with A549 was above 100 µM; in experiment [1], 97.8 µM; with HeLa, above 100 µM.

Regarding `COC(=O)C/C=C(\C)CCc1c(O)cc2c(c1O)CN(CCO)C2=O`, the figures for the IC50 (in the experiment on A549; in experiment [1]; in the experiment on HeLa) were 96.1 µM, 18.6 µM and above 100 µM, respectively.

Turning to `COC(=O)CC/C(C)=C/Cc1c(O)cc2c(c1O)CN([C@@H](Cc1ccccc1)C(=O)OC)C2=O`, the values for the IC50 (with A549; in experiment [1]; in the experiment with HeLa) were 89.7 µM, 15.5 µM and above 100 µM, respectively.

With `COC(=O)C/C=C(\C)CCc1c(O)cc2c(c1O)CN([C@@H](Cc1ccccc1)C(=O)OC)C2=O`, the figures for the IC50 (in the experiment on A549; in experiment [1]; with HeLa) were above 100 µM, 19.8 µM and above 100 µM, respectively.

Regarding `COc1cc2c(c(O)c1C/C=C(\C)CCC=C(C)C)CN(CCc1ccccc1)C2=O`, the IC50 with A549 turned out to be 49 µM; in experiment [1], 5.3 µM; in the experiment on HeLa it was 40.5 µM.

As to `O=C(O)[C@@H](Cc1ccccc1)N1Cc2ccccc2C1=O`, the IC50 in the experiment with A549 was above 100 µM; in experiment [1], above 200 µM; in the experiment with HeLa, above 100 µM.

As to `CC[C@H](C)[C@@H](C(=O)O)N1Cc2ccccc2C1=O`, the IC50 with A549 was above 100 µM; in experiment [1], above 200 µM; with HeLa it was above 100 µM.

On to `CC(C)[C@@H](C(=O)O)N1Cc2ccccc2C1=O`, for which the results for the 50% inhibitory concentration (IC50) (with A549; in experiment [1]; in the experiment with HeLa) were 89.7 µM, above 200 µM and above 100 µM, respectively.

Consider `CC(C)[C@H](C(=O)O)N1Cc2ccccc2C1=O`, for which the IC50 was 41.5 µM in the experiment with A549, above 200 µM in experiment [1] and above 100 µM in the experiment on HeLa.

For `O=C(O)[C@H](Cc1ccccc1)N1Cc2ccccc2C1=O`, the IC50 was above 100 µM in the experiment on A549, above 200 µM in experiment [1] and above 100 µM in the experiment with HeLa.

As for `C[C@H]1O[C@H](O[C@H]2[C@H](O)[C@@H](O)[C@@H](O[C@H]3[C@H](O)[C@@H](O)C(O)O[C@@H]3CO)O[C@@H]2CO)[C@H](O)[C@@H](O)[C@@H]1N[C@H]1C=C(CO)[C@@H](O)[C@H](O)[C@H]1O` (some centres undefined) [ACARBOSE], the IC50 in experiment [1] is 383 µM.
